Legend:
[1] = target: T1, Cathepsin E (Homo sapiens, UniProt P14091); assay: Inhibition of human recombinant cathepsin E
T1 sequence (P14091 whole entry): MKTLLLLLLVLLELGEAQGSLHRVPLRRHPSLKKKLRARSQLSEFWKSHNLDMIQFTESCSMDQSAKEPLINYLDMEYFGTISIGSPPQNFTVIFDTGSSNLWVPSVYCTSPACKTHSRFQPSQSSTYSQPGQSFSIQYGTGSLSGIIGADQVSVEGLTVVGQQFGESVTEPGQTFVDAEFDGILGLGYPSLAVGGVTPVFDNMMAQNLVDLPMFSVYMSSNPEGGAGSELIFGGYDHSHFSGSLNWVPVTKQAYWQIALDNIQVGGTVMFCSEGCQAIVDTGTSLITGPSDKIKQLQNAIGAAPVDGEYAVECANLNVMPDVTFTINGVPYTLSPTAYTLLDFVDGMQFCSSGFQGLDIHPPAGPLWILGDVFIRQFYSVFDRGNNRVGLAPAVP

[2] = Intrinsic clearance in rat hepatocytes assessed per 10^6 cells at 1 uM after 10 to 90 mins by LC-MS/MS method; type: ADME, cell-based, Hepatocyte
[3] = Intrinsic clearance in dog hepatocytes assessed per 10^6 cells at 1 uM after 10 to 90 mins by LC-MS/MS method; type: ADME, cell-based, Canis lupus familiaris, Hepatocyte
[4] = Oral bioavailability in Beagle dog at 2 mg/kg; type: ADME, organism-based, Canis lupus familiaris; details: in vivo
[5] = Volume of distribution at steady state in Han Wistar rat at 1 mg/kg, iv and 3 mg/kg, po; type: ADME, organism-based; details: in vivo, read-out: Vdss
How it was run: (§1)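 Han Wistar rat PK with 1 mg/kg iv and 3 mg/kg po doses, both in pH3 buffer. Clearance is given in ml/min/kg, Vss in L/kg and t1/2 in h.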

[6] = target: Procathepsin L (Homo sapiens, UniProt P07711); assay: Inhibition of human recombinant cathepsin L
Chain of Procathepsin L (P07711 whole entry): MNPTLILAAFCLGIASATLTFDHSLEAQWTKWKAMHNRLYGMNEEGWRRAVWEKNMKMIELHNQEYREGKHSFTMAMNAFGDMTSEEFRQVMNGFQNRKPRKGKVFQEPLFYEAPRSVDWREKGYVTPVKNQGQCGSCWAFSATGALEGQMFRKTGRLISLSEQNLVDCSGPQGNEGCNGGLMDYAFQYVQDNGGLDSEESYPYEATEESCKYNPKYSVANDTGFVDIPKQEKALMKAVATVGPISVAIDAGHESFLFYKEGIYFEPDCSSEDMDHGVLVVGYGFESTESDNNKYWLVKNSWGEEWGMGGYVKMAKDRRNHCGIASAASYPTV

[7] = test system: Rattus norvegicus; assay: In vivo inhibition of DPP1 in po dosed naive rat assessed as inactivation of neutrophil elastase in bone marrow cell lysates administered as bid for 8 days; type: functional, organism-based
[8] = Oral bioavailability in Han Wistar rat at 3 mg/kg; type: ADME, organism-based; details: in vivo; how it was run: as §1
[9] = target: Cathepsin B (Homo sapiens, UniProt P07858); assay: Inhibition of human recombinant cathepsin B
[10] = Apparent permeability across apical to basolateral side in human Caco2 cells at 10 uM after 1 hr by LC-MS method; details: Caco-2
[11] = Apparent permeability across basolateral to apical side in human Caco2 cells at 10 uM after 2 hrs by LC-MS/MS method; type: ADME, cell-based; details: Caco-2
How it was run: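 Caco-2 bidirectional permeability run as P_app, given in cm/s x 10^-6.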

[12] = target: T2, Pro-cathepsin H (Homo sapiens, UniProt P09668); assay: Inhibition of human recombinant cathepsin H
T2 sequence (P09668 whole entry): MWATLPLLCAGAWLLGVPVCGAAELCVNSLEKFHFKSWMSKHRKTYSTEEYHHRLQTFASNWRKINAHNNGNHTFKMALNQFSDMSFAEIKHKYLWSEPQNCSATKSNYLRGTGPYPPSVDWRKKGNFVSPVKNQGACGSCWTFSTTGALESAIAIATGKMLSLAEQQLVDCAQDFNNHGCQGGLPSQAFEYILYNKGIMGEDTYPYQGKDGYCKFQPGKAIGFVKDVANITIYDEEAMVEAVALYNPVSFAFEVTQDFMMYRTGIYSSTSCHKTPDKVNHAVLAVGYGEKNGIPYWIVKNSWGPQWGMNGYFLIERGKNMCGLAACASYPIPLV

[13] = Intrinsic clearance in human hepatocytes at 1 uM after 5 to 120 mins by LC-MS/MS method; type: ADME, cell-based, Hepatocyte
How it was run: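 Intrinsic clearance in human hepatocytes, given in µL/min/10^6 cells.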

[14] = Half life in Han Wistar rat at 1 mg/kg, iv and 3 mg/kg, po; type: ADME, organism-based; details: in vivo; how it was run: as §1
[15] = Half life in Beagle dog at 1 mg/kg, iv and 2 mg/kg, po; type: ADME, organism-based, Canis lupus familiaris; details: in vivo
[16] = target: T3, Cathepsin K (Homo sapiens, UniProt P43235); assay: Inhibition of human recombinant cathepsin K
T3 sequence (P43235 whole entry): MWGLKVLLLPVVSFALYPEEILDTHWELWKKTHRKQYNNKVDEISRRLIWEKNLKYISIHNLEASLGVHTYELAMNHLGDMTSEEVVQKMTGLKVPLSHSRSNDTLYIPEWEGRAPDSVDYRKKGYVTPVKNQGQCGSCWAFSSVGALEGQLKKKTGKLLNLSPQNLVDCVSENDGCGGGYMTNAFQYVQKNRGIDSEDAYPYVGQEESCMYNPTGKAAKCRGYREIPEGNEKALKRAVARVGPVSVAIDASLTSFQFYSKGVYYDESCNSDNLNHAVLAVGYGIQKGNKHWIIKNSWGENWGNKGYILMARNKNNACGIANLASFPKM

[17] = Volume of distribution at steady state in Sprague-Dawley rat at 1 mg/kg, iv or 3 mg/kg, po; type: ADME, organism-based; details: in vivo, read-out: Vdss
[18] = Intrinsic clearance in human hepatocytes assessed per 10^6 cells at 1 uM after 10 to 90 mins by LC-MS/MS method; type: ADME, cell-based, Hepatocyte
[19] = Clearance in Sprague-Dawley rat at 1 mg/kg, iv or 3 mg/kg, po; type: ADME, organism-based; details: in vivo
[20] = Protein binding in rat plasma at 10 uM after 6 hrs by LC-MS/MS method; type: ADME, cell-free; details: read-out: PPB (converted)

Cn1c(=O)oc2ccc(-c3ccc(C[C@@H](C#N)NC(=O)[C@@H]4CNCCCO4)cc3)cc21 [BRENSOCATIB]
IC50 [1]: > 20 µM | CLH [2]: < 3.5 µL/min/10^6 cells | CLH [3]: < 3.5 µL/min/10^6 cells | bioavailability [4]: 92% | Vd [5]: 2.5 L/kg | IC50 [6]: > 20 µM | inhibition [7]: Dose-dependent effect | bioavailability [8]: 75% | IC50 [9]: > 20 µM | Papp A→B at 1 h, 10 µM [10]: 92 nm/s | Papp B→A at 2 h, 10 µM [11]: 270 nm/s | IC50 [12]: > 20 µM | CLH [13]: < 1 µL/min/1e6 cells | half-life [14]: 5 h | half-life [15]: 18 h | IC50 [16]: > 20 µM | Vd [17]: 1 L/kg | intrinsic clearance (CLint) [18]: < 3.5 µL/min/10^6 cells | clearance [19]: 0.06 L/h/kg | fraction unbound at 6 h, 10 µM [20]: 0.06

— ChEMBL document CHEMBL3856275, “Discovery of Second Generation Reversible Covalent DPP1 Inhibitors Leading to an Oxazepane Amidoacetonitrile Based Clinical Candidate (AZD7986)” (J Med Chem, 2016)
